ChEMBL document CHEMBL3244426, “Synthesis and biological activities of ftorafur metabolites. 3'- and 4'-hydroxyftorafur” (1979)
Converted amounts (≈) assume the structure as drawn.

Tests used:
Format in all cases: functional
HeLa [1] = assay: Inhibition of cell cycle traverse in human HeLa cells assessed as mitotic index at 200 ug/ml after 16 hrs; set-up: scale not given: the % may be the effect or the level left
Procedure, shortened: (§1)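 HeLa cells were plated at 3.5 × 10^5 per 35-mm dish in Eagle's MEM with 10% fetal calf serum and antibiotics the day before. They were then exposed to drug in the same medium with 0.05 µg/mL colcemid for 16 h. Cells were trypsinized, cytocentrifuged onto slides and fixed in 3:1 MeOH–AcOH. The read-out was the mitotic index, mitotic cells as a percentage of cells counted.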

HeLa [2] = assay: Inhibition of cell cycle traverse in human HeLa cells assessed as mitotic index at 100 ug/ml after 16 hrs; set-up: scale not given: the % may be the effect or the level left; procedure, shortened: as §1
L1210 [3] = assay: In-vivo antitumor activity against mouse L1210 cells at 80 mg/kg relative to control
HeLa [4] = assay: Growth inhibition of human HeLa cells; conditions: read-out: ID50
L1210 [5] = assay: In-vivo antitumor activity against mouse L1210 cells at 100 mg/kg relative to control
L1210 [6] = assay: In-vivo antitumor activity against mouse L1210 cells at 60 mg/kg relative to control
HeLa [7] = assay: Inhibition of cell cycle traverse in human HeLa cells assessed as mitotic index at 25 ug/ml after 16 hrs; set-up: scale not given: the % may be the effect or the level left
Procedure, shortened: (§2)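 HeLa cells (3.5 × 10^5) plated the day before in Eagle's MEM with 10% fetal calf serum and antibiotics. Drug added in the same medium with colcemid 0.05 µg/mL, incubated about 16 h. Cells trypsinized, cytocentrifuged onto slides, fixed in 3:1 MeOH-AcOH. Mitotic and interphase cells counted; mitotic index = % of total. Lower index means greater inhibition of cell cycle traverse.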

HeLa [8] = assay: Inhibition of cell cycle traverse in human HeLa cells assessed as mitotic index at 12.5 ug/ml after 16 hrs; set-up: scale not given: the % may be the effect or the level left; procedure, shortened: as §2
L1210 [9] = assay: In-vivo antitumor activity against mouse L1210 cells at 20 mg/kg relative to control
HeLa [10] = assay: Inhibition of cell cycle traverse in human HeLa cells assessed as mitotic index at 50 ug/ml after 16 hrs; set-up: scale not given: the % may be the effect or the level left; procedure, shortened: as §2

SMILES | Activity (HeLa [1]) | Activity (HeLa [2]) | T/C (L1210 [3]) | ED50 (HeLa [4]) | T/C (L1210 [5]) | T/C (L1210 [6]) | Activity (HeLa [7]) | Activity (HeLa [8]) | T/C (L1210 [9]) | Activity (HeLa [10])
O=c1[nH]c(=O)n(C2CCCO2)cc1F (racemic) [TEGAFUR] | 36% | 60.3% | 102% | 200 mg/L (≈ 999 µM) | – | – | – | – | – | –
O=c1[nH]c(=O)n([C@@H]2OCC[C@H]2O)cc1F (relative stereo) | 34.7% | 64% | 98% | – | 96% | 108% | – | – | – | –
O=c1[nH]c(=O)n([C@H]2C[C@@H](O)CO2)cc1F (relative stereo) | 44% | 63.3% | 91% | – | 114% | 106% | – | – | – | –
O=c1[nH]cc(F)c(=O)[nH]1 [FLUOROURACIL] | – | – | – | – | – | – | 35.8% | 45.7% | 153% | 31.7%
